Assay results: ChEMBL document CHEMBL4680156, “Discovery of novel pyrido-pyrrolidine hybrid compounds as alpha-glucosidase inhibitors and alternative agent for control of type 1 diabetes” (Eur J Med Chem, 2020)

How the values were obtained:
Saccharomyces cerevisiae = experiment: Binding affinity to Saccharomyces cerevisiae alpha-glucosidase assessed as protein with alpha-helical structure at 0.32 ug/ml by CD spectroscopic method (reference value: 5.3%); conditions: dose 0.32 µg/ml
Summary of the method: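 Compound was added at different concentrations to yeast α-glucosidase (30 U/ml). CD spectra were taken with 3 accumulations (negative bands at 209 and 222 nm). α-Helix and β-sheet content were estimated with secondary-structure estimation software.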

[1] = Clearance in rat; assay type: ADME; conditions: in vivo

Compound: CCOC(=O)c1ccc(-n2c(/C=C3\OC(=O)c4c3cc(C)[nH]c4=O)ccc2CO)cc1
- Activity (Saccharomyces cerevisiae): 5.2%
- clearance [1]: 35.2 mL/min/kg
